Experimental data gathered from unrelated publications.
Oprd1: Delta-type opioid receptor (Oprd1, Rattus norvegicus, UniProt P33533)
CDK2 with cyclin A2: Cyclin-dependent kinase 2, with cyclin A2 (CDK2, Homo sapiens, UniProt P24941)
ST14: Suppressor of tumorigenicity 14 protein (ST14, Homo sapiens, UniProt Q9Y5Y6)

SMILES	target	read-out	mode	method	tested at	quantity	result
COc1ccc(CN2C[C@](C)(O)[C@@H]3C[C@H]2[C@@H](C)c2nc4ccccc4c(-c4ccccc4)c23)cc1	Oprd1	ligand displacement	–	radioligand	1 µM	inhibition	0%
CC(=O)Nc1c(N)nc(SCC(=O)N/N=C/c2ccc([N+](=O)[O-])cc2)[nH]c1=O	CDK2 with cyclin A2	enzyme activity	inhibitor	–	5 nM	inhibition	8.37%
CC(C)(C)[C@H](NC(=O)[C@H](Cc1cscn1)NC(=O)CCc1ccccc1)C(=O)N[C@@H](CCCNC(=N)N)C(=O)c1nc2ccccc2s1	ST14	enzyme activity	inhibitor	–	0.1 µM	remaining activity	89%
CC(=O)Nc1c(N)nc(SCC(=O)NN)[nH]c1=O	CDK2 with cyclin A2	enzyme activity	inhibitor	–	5 nM	inhibition	14.6%
Cc1cc([C@@H](C)Nc2ccccc2C(=O)O)c2nc(N3CCC(F)(F)CC3)c(C#N)c(=O)n2c1	Serine/threonine-protein kinase pim-1 (PIM1, Homo sapiens, UniProt P11309)	binding	–	competition with immobilised ligand	1 µM	remaining binding	100%
CC(C)(C)c1ccc(C[C@H](NC(=O)[C@H](Cc2cscn2)NC(=O)CCc2ccccc2)C(=O)N[C@@H](CCCNC(=N)N)C(=O)c2nc3ccccc3s2)cc1	ST14	enzyme activity	inhibitor	–	0.1 µM	remaining activity	80%
C[C@H]1C(=O)/C(=C/c2ccccc2)[C@H]2C[C@@H]1N(Cc1ccccc1)C[C@@]2(C)O	Oprd1	ligand displacement	–	radioligand	1 µM	inhibition	16%
N=C(N)NCCC[C@H](NC(=O)[C@H](Cc1cccc2ccccc12)NC(=O)[C@H](Cc1cscn1)NC(=O)CCc1ccccc1)C(=O)c1nc2ccccc2s1	ST14	enzyme activity	inhibitor	–	0.1 µM	remaining activity	6%
CC(C)Oc1ccc(S(=O)(=O)c2ccc(Oc3cc(OCC(N)=O)c(C(=O)C(Cl)Cl)cc3[N+](=O)[O-])cc2)cc1	[Pyruvate dehydrogenase (acetyl-transferring)] kinase isozyme 4, mitochondrial (PDK4, Homo sapiens, UniProt Q16654)	enzyme activity	inhibitor	ATP luminescence	10 µM	inhibition	31.5%
COc1cc(-c2cncc3c2CN(C)Cc2cc(N4CCNCC4)ccc2-3)cc(OC)c1OC	Cyclin-dependent kinase 2, with cyclin E (CDK2, Homo sapiens, UniProt P24941)	enzyme activity	inhibitor	–	1 µM	remaining activity	107%
CNC(=O)c1cc(Oc2ccc(NC(=O)Nc3ccc(Cl)c(C(F)(F)F)c3)cc2)ccn1	CDK2 with cyclin A2	enzyme activity	inhibitor	–	1 nM	inhibition	19.6%
CC(C)(NC(=O)[C@H](Cc1cscn1)NC(=O)CCc1ccccc1)C(=O)N[C@@H](CCCNC(=N)N)C(=O)c1nc2ccccc2s1	ST14	enzyme activity	inhibitor	–	0.1 µM	remaining activity	4%
CNc1ncc2c(/C=C/C(=O)N3CCC(OC)CC3)nn(Cc3cccc(C(F)(F)F)c3)c2n1	CDK2 with cyclin A2	enzyme activity	inhibitor	radiometric	1 µM	remaining activity	100%
C=CC[C@H](NC(=O)[C@H](Cc1cscn1)NC(=O)CCc1ccccc1)C(=O)N[C@@H](CCCNC(=N)N)C(=O)c1nc2ccccc2s1	ST14	enzyme activity	inhibitor	–	0.1 µM	remaining activity	41%
C=CC(=O)N1CCC(COCC(=O)N2CCN(c3nc(-c4cnc(N)nc4C(F)F)nc(N4CCOC[C@@H]4C)n3)CC2)CC1	Mitogen-activated protein kinase 6 (MAPK6, Homo sapiens, UniProt Q16659)	binding	–	competition with immobilised ligand	1 µM	remaining binding	100%
